{"source": "ChEMBL document CHEMBL5705890", "about": "“Antitumor activity of an allosteric inhibitor of centromere-associated protein-E” (Proc Natl Acad Sci U S A, 2010)", "key": {"C-4-II": {"system": "C-4-II", "assay": "Anticancer activity against human C-4-II cells assessed as cell growth inhibition measured after 72 hrs by DAPI staining based analysis", "assay_type": "functional", "method_in_brief": "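Cells were seeded, and DNA content at 24 h after seeding (T0) was read by imaging of fixed, DAPI-stained cells. Cells were then exposed to a range of drug concentrations for a further 72 h (T72) and DNA content was read again. T72 values were normalized to T0, and GI50 was taken from curve fits as the concentration giving 50% growth inhibition relative to T0 and Ymax.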"}, "NCI-H23 [1]": {"system": "NCI-H23", "assay": "Anticancer activity against human NCI-H23 cells assessed as cell growth inhibition measured after 72 hrs by DAPI staining based analysis", "assay_type": "functional"}, "SW1417": {"system": "SW1417", "assay": "Anticancer activity against human SW1417 cells assessed as cell doubling measured for 72 hrs by DAPI staining based analysis", "assay_type": "functional"}, "DU-145": {"system": "DU-145", "assay": "Anticancer activity against human DU-145 cells assessed as cell growth inhibition measured after 72 hrs by DAPI staining based analysis", "assay_type": "functional", "method_in_brief": "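Cells seeded, DAPI-stained DNA content of fixed cells read by imaging 24 h after seeding (T0), and again after a further 72 h exposure to a range of drug concentrations (T72). T72 values were normalized to T0. Curve fits gave the concentration producing 50% growth inhibition relative to T0 and Ymax (GI50).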"}, "BC-3": {"system": "BC-3", "assay": "Anticancer activity against human BC-3 cells assessed as cell doubling measured for 72 hrs by DAPI staining based analysis", "assay_type": "functional"}, "WiDr": {"system": "WiDr", "assay": "Anticancer activity against human WiDr cells assessed as cell doubling measured for 72 hrs by DAPI staining based analysis", "assay_type": "functional"}, "UMUC3": {"system": "UMUC3", "assay": "Anticancer activity against human UM-UC-3 cells assessed as cell doubling measured for 72 hrs by DAPI staining based analysis", "assay_type": "functional"}, "HCT-116 [2]": {"system": "HCT-116", "assay": "Anticancer activity against human HCT-116 cells assessed as cell doubling measured for 72 hrs by DAPI staining based analysis", "assay_type": "functional"}, "SK-N-FI": {"system": "SK-N-FI", "assay": "Anticancer activity against human SK-N-FI cells assessed as cell doubling measured for 72 hrs by DAPI staining based analysis", "assay_type": "functional"}, "RL": {"system": "RL", "assay": "Anticancer activity against human RL cells assessed as cell doubling measured for 72 hrs by DAPI staining based analysis", "assay_type": "functional"}, "A-427": {"system": "A-427", "assay": "Anticancer activity against human A-427 cells assessed as cell growth inhibition measured after 72 hrs by DAPI staining based analysis", "assay_type": "functional", "method_in_brief": "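Cells were seeded and, after 24 h, DNA content was read as T0. Cells were then exposed to varying drug concentrations for a further 72 h (T72). Fixed cells were DAPI-stained and DNA content measured by automated imaging. T72 values were normalized to T0. GI50 is the concentration giving 50% growth inhibition between T0 and Ymax, obtained by curve fitting.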"}, "[3]": {"target": "Centromere-associated protein E (Homo sapiens, UniProt Q02224, I182L/K184T)", "sequence (Q02224 whole entry I182L/K184T)": "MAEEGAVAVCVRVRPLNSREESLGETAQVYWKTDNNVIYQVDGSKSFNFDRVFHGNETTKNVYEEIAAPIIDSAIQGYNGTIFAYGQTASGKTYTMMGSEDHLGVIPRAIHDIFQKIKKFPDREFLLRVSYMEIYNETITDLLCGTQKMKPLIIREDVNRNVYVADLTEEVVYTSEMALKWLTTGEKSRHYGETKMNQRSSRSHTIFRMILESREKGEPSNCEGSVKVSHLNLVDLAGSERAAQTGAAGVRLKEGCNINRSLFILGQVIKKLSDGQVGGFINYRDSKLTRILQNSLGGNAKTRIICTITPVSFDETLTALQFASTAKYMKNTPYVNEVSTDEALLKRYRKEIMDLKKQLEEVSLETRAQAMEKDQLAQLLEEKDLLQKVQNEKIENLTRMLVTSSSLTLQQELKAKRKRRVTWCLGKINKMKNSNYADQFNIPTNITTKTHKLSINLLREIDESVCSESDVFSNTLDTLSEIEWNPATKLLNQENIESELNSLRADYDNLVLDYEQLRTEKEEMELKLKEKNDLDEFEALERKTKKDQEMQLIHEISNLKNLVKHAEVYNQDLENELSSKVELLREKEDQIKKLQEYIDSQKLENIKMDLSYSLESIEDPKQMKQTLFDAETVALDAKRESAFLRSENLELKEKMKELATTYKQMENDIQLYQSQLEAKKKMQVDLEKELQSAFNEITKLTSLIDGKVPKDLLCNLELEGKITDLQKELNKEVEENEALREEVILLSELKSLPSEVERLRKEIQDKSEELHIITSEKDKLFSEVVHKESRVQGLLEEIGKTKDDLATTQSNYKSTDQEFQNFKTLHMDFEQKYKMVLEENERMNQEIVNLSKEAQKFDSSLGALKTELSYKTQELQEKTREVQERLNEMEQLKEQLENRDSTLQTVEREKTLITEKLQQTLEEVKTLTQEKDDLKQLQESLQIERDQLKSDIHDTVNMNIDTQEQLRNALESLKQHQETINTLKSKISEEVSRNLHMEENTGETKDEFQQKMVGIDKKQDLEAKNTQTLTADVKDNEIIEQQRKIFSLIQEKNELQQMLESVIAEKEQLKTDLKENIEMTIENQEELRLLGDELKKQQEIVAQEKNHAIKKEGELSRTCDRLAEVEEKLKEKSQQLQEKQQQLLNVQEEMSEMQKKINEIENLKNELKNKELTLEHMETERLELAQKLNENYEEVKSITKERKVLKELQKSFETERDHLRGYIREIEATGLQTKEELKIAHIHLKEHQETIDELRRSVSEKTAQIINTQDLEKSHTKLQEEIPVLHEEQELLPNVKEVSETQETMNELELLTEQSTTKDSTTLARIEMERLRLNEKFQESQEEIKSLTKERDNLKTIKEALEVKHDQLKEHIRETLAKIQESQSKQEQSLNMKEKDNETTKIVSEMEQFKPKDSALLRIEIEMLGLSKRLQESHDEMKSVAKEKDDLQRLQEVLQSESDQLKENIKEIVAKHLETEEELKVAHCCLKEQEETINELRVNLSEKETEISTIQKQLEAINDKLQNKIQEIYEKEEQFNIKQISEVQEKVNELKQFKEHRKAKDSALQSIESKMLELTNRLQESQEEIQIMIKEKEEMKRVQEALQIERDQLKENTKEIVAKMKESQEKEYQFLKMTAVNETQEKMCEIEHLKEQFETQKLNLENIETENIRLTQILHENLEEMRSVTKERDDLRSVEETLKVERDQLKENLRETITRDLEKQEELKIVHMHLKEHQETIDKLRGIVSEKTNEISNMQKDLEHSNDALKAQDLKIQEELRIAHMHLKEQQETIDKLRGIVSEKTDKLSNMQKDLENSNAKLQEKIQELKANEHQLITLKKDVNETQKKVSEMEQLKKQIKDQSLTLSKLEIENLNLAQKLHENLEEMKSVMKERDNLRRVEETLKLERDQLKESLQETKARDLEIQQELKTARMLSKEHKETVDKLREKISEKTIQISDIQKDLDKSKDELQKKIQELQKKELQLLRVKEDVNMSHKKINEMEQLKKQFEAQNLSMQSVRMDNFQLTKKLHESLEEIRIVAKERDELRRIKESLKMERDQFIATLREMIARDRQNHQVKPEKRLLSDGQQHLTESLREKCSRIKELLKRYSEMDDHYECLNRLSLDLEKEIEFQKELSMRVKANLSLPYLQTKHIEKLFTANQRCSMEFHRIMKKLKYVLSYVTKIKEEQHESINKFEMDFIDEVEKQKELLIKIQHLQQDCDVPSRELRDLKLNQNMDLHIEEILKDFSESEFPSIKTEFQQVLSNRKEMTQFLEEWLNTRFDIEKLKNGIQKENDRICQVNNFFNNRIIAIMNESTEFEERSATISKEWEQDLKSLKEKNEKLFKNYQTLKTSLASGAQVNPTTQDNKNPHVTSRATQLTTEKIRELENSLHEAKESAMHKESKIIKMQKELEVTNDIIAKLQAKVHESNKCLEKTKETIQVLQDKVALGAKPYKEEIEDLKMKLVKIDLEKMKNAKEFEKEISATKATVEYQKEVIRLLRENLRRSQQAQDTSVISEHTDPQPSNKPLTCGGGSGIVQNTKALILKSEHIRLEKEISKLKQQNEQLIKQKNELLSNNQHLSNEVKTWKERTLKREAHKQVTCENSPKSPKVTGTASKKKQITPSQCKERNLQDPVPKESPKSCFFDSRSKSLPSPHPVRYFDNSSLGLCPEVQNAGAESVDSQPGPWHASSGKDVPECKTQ", "assay": "Binding affinity to human CENP-E I182L/K184T mutant assessed as inhibition constant"}, "SNU1": {"system": "SNU1", "assay": "Anticancer activity against human SNU1 cells assessed as cell doubling measured for 72 hrs by DAPI staining based analysis", "assay_type": "functional"}, "[4]": {"assay": "Anticancer activity against human TE 381.T cells assessed as cell doubling measured for 72 hrs by DAPI staining based analysis", "assay_type": "functional"}, "TK-10": {"system": "TK-10", "assay": "Anticancer activity against human TK-10 cells assessed as cell doubling measured for 72 hrs by DAPI staining based analysis", "assay_type": "functional"}, "MES-SA": {"system": "MES-SA", "assay": "Anticancer activity against human MES-SA cells assessed as cell growth inhibition measured after 72 hrs by DAPI staining based analysis", "assay_type": "functional"}, "SW48": {"system": "SW48", "assay": "Anticancer activity against human SW48 cells assessed as cell growth inhibition measured after 72 hrs by DAPI staining based analysis", "assay_type": "functional"}, "SH-4": {"system": "SH-4", "assay": "Anticancer activity against human SH-4 cells assessed as cell growth inhibition measured after 72 hrs by DAPI staining based analysis", "assay_type": "functional"}, "CESS": {"system": "CESS", "assay": "Anticancer activity against human CESS cells assessed as cell doubling measured for 72 hrs by DAPI staining based analysis", "assay_type": "functional"}, "[5]": {"target": "Centromere-associated protein E (Homo sapiens, UniProt Q02224, T183A)", "sequence (Q02224 whole entry T183A)": "as the sequence (Q02224 whole entry I182L/K184T) above, with L182I, T183A, T184K counted along it", "assay": "Binding affinity to human CENP-E T183A mutant assessed as inhibition constant"}, "[6]": {"assay": "Binding affinity to human CENP-E T183A/K184T mutant assessed as inhibition constant"}, "NCI-H23 [7]": {"system": "NCI-H23", "assay": "Anticancer activity against human NCI-H23 cells assessed as cell doubling measured for 72 hrs by DAPI staining based analysis", "assay_type": "functional"}, "T-24": {"system": "T-24", "assay": "Anticancer activity against human T24 cells assessed as cell doubling measured for 72 hrs by DAPI staining based analysis", "assay_type": "functional"}, "MV4-11": {"system": "MV4-11", "assay": "Anticancer activity against human MV4-11 cells assessed as cell doubling measured for 72 hrs by DAPI staining based analysis", "assay_type": "functional"}, "EFM-19": {"system": "EFM-19", "assay": "Anticancer activity against human EFM-19 cells assessed as cell doubling measured for 72 hrs by DAPI staining based analysis", "assay_type": "functional"}, "[8]": {"assay": "Anticancer activity against human MJ cells assessed as cell growth inhibition measured after 72 hrs by DAPI staining based analysis", "assay_type": "functional"}, "A673": {"system": "A673", "assay": "Anticancer activity against human A673 cells assessed as cell doubling measured for 72 hrs by DAPI staining based analysis", "assay_type": "functional"}, "NCI-H520": {"system": "NCI-H520", "assay": "Anticancer activity against human NCI-H520 cells assessed as cell growth inhibition measured after 72 hrs by DAPI staining based analysis", "assay_type": "functional"}, "SW1463": {"system": "SW1463", "assay": "Anticancer activity against human SW1463 cells assessed as cell growth inhibition measured after 72 hrs by DAPI staining based analysis", "assay_type": "functional"}, "SNU-398": {"system": "SNU-398", "assay": "Anticancer activity against human SNU-398 cells assessed as cell growth inhibition measured after 72 hrs by DAPI staining based analysis", "assay_type": "functional"}, "MX1": {"system": "MX1", "assay": "Antitumor activity against human MX1 cells in xenograft model assessed as difference between median time to endpoint time of treated versus control group at 125 mg/kg", "assay_type": "functional"}, "NCI-H82": {"system": "NCI-H82", "assay": "Anticancer activity against human NCI-H82 cells assessed as cell doubling measured for 72 hrs by DAPI staining based analysis", "assay_type": "functional"}, "SW480": {"system": "SW480", "assay": "Anticancer activity against human SW480 cells assessed as cell doubling measured for 72 hrs by DAPI staining based analysis", "assay_type": "functional"}, "MC-CAR": {"system": "MC-CAR", "assay": "Anticancer activity against human MC-CAR cells assessed as cell doubling measured for 72 hrs by DAPI staining based analysis", "assay_type": "functional"}, "HeLa": {"system": "HeLa", "assay": "Anticancer activity against human HeLa cells assessed as cell growth inhibition measured after 72 hrs by DAPI staining based analysis", "assay_type": "functional"}, "OVCAR-3": {"system": "OVCAR-3", "assay": "Anticancer activity against human OVCAR-3 cells assessed as cell doubling measured for 72 hrs by DAPI staining based analysis", "assay_type": "functional"}, "A549 [9]": {"system": "A549", "assay": "Antitumor activity against human A549 cells in xenograft model assessed as tumor growth delay at 125 mg/kg relative to control", "assay_type": "functional"}, "HCT-116 [10]": {"system": "HCT-116", "assay": "Antitumor activity against human HCT-116 cells in xenograft model assessed as tumor growth delay at 125 mg/kg relative to control", "assay_type": "functional"}, "A549 [11]": {"system": "A549", "assay": "Antitumor activity against human A549 cells in xenograft model assessed as difference between median time to endpoint time of treated versus control group at 62.5 mg/kg", "assay_type": "functional"}, "LS-1034": {"system": "LS-1034", "assay": "Anticancer activity against human LS1034 cells assessed as cell doubling measured for 72 hrs by DAPI staining based analysis", "assay_type": "functional"}, "[12]": {"assay": "Anticancer activity against human KHOS-240S cells assessed as cell doubling measured for 72 hrs by DAPI staining based analysis", "assay_type": "functional"}}, "data": [{"smiles": "CC(C)Oc1ccc(C(=O)N[C@H](CNC(=O)CN(C)C)Cc2ccc(-c3cn4cccc([C@H](C)O)c4n3)cc2)cc1Cl", "note": "[GSK-923295A]", "values": [{"measurement": "GI50", "setting": "C-4-II", "value": 46, "unit": "nM"}, {"measurement": "GI50", "setting": "NCI-H23 [1]", "value": 27, "unit": "nM"}, {"measurement": "Activity", "setting": "SW1417", "value": 1.94}, {"measurement": "GI50", "setting": "DU-145", "value": 23, "unit": "nM"}, {"measurement": "Activity", "setting": "BC-3", "value": 2.65}, {"measurement": "Activity", "setting": "WiDr", "value": 3.05}, {"measurement": "Activity", "setting": "UMUC3", "value": 2.44}, {"measurement": "Activity", "setting": "HCT-116 [2]", "value": 4.11}, {"measurement": "Activity", "setting": "SK-N-FI", "value": 1.24}, {"measurement": "Activity", "setting": "RL", "value": 3.17}, {"measurement": "GI50", "setting": "A-427", "value": 97, "unit": "nM"}, {"measurement": "Ki", "setting": "[3]", "value": 18, "unit": "nM"}, {"measurement": "Activity", "setting": "SNU1", "value": 2.64}, {"measurement": "Activity", "setting": "[4]", "value": 1.92}, {"measurement": "Activity", "setting": "TK-10", "value": 1.94}, {"measurement": "GI50", "setting": "MES-SA", "value": 65, "unit": "nM"}, {"measurement": "GI50", "setting": "SW48", "value": 25, "unit": "nM"}, {"measurement": "GI50", "setting": "SH-4", "value": 44, "unit": "nM"}, {"measurement": "Activity", "setting": "CESS", "value": 1.39}, {"measurement": "Ki", "setting": "[5]", "value": 13, "unit": "nM"}, {"measurement": "Ki", "setting": "[6]", "value": 11, "unit": "nM"}, {"measurement": "Activity", "setting": "NCI-H23 [7]", "value": 2.04}, {"measurement": "Activity", "setting": "T-24", "value": 1.57}, {"measurement": "Activity", "setting": "MV4-11", "value": 1.79}, {"measurement": "Activity", "setting": "EFM-19", "value": 1.43}, {"measurement": "GI50", "setting": "[8]", "value": 50, "unit": "nM"}, {"measurement": "Activity", "setting": "A673", "value": 2}, {"measurement": "GI50", "setting": "NCI-H520", "value": 34, "unit": "nM"}, {"measurement": "GI50", "setting": "SW1463", "value": 31, "unit": "nM"}, {"measurement": "GI50", "setting": "SNU-398", "value": 27, "unit": "nM"}, {"measurement": "Time", "setting": "MX1", "value": 6.9, "unit": "days"}, {"measurement": "Activity", "setting": "NCI-H82", "value": 2}, {"measurement": "Activity", "setting": "SW480", "value": 2.21}, {"measurement": "Activity", "setting": "MC-CAR", "value": 2.03}, {"measurement": "GI50", "setting": "HeLa", "value": 20, "unit": "nM"}, {"measurement": "Activity", "setting": "OVCAR-3", "value": 1.56}, {"measurement": "Activity", "setting": "A549 [9]", "value": 73, "unit": "%"}, {"measurement": "Activity", "setting": "HCT-116 [10]", "value": 37, "unit": "%"}, {"measurement": "Time", "setting": "A549 [11]", "value": 3.7, "unit": "days"}, {"measurement": "Activity", "setting": "LS-1034", "value": 1.73}, {"measurement": "Activity", "setting": "[12]", "value": 2.44}]}]}
